# Source: PubChem (several laboratories)
# Compounds with a hit are over-represented: about 2.4% of the library has one in this group of screens.
# DAGLB inh: diacylglycerol lipase beta (human) inhibition. inhibition, % at 5.17 µM. HEK293T DAGLB membrane lysate, EnzChek fluorogenic substrate. 340,000 compounds, 0.059% hits. Q8NCG7. AID 504411; in the data active means inhibition above about 34%;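 further: 0% = enzyme with vehicle and 100% = wells lacking enzyme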
# Target sequence (Q8NCG7 whole entry, looked up): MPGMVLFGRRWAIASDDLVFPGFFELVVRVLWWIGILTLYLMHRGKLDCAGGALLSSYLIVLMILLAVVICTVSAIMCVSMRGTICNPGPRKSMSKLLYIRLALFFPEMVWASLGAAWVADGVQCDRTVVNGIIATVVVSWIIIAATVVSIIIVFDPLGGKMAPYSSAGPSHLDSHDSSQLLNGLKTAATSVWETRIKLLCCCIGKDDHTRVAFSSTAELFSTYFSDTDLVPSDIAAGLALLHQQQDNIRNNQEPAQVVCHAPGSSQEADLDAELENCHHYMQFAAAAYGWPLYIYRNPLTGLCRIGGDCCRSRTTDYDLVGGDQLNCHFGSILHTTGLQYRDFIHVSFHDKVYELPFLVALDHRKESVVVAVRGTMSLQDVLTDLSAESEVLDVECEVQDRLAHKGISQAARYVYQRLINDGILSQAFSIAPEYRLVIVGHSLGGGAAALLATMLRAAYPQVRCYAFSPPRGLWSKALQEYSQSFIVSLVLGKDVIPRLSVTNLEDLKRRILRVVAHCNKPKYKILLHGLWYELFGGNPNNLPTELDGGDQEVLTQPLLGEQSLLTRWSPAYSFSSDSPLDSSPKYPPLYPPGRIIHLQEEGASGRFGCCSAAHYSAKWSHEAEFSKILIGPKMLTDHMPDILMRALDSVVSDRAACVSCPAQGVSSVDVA
# NRP1-CendR mod: NRP-1/CendR interaction modulation | O14786 | 360,000 compounds, 0.85% hits | inhibition, % at 25 µM | AID 602438 | FAM-RPARPAR peptide binding to NRP-1, fluorescence polarization;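 active means inhibition or corrected inhibition above about 18%, plus a signal ratio from 0.5 to 1.5, limit read from the data, passing the limit was not always enough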
# MT1-MMP act inh: MT1-MMP (human) activation inhibition | P50281 | HT1080 RFP-PRO-GFP cells, GFP/RFP ratio fluorescence, overnight; percent of plate control window, DMSO zero | GFP/RFP ratio change, % at 20 µM | 360,000 compounds, 0.061% hits | AID 651647;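 active means GFP/RFP ratio change of at least 30% with cell ATP level not reduced by more than half and red fluorescence within 50% of control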
#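 Material: RFP-PRO-GFP reporter HT1080 cells. Dosing: single-point 20 µM compound, 1% DMSO. Controls: DMSO and RFP-L50D-GFP cell wells. Timing: cells overnight before dosing, compound overnight, 37 °C, 5% CO2. Measure: GFP/RFP fluorescence ratio.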
# MIN6 prolif: MIN6 beta-cell proliferation induction. proliferation, % at 10 µM. MIN6 cells proliferation, ATPlite luminescence, 48 h; cells starved in 0.2% serum; 100% = growth in 10% serum. 330,000 compounds, 0.29% hits;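 active means compounds whose signal lies at least 3.5 SD above the mean of all wells on their plate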;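 further: 0% = DMSO-treated cells in low-serum medium and 100% = 10% serum control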
# SENP1 FRET inh: SENP1 (human) catalytic domain inhibition; recombinant SENP1 catalytic domain, CyPet-SUMO1-YPet FRET cleavage; 360,000 compounds, 0.21% hits; Q9P0U3; inhibition, % at 10 µM;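 active means inhibition at least 30% at 10 µM, raw YFP signal under a set limit, fluorescence ratio 0.5 to 1.5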;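 further: 0% = enzyme with DMSO and 100% = no enzyme wells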
#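 Material – human SENP1 catalytic domain · Input – SENP1 enzyme, 20 pM final · Compound dosing – single concentration of 10 µM compound, 0.5% DMSO final · Timing – enzyme reaction for 50 min at room temperature, dark · Measured by – FRET fluorescence in CFP and YFP emission channels · Control set – no-enzyme wells low, DMSO-plus-enzyme wells high control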
# Myeloid diff MLP: myeloid differentiation induction. ER-HoxA9 myeloid progenitors, lysozyme-GFP differentiation, flow cytometry. calls only at 10 µM. 360,000 compounds, 1% hits. AID 624256;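 active means normalized GFP-positive differentiation at or above the plate's own cutoff, the solvent-only control mean plus 3 SD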;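 further: cells exposed to compound for four days before flow analysis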
# Numbers without * were called inactive; i = inactive; ? = inconclusive; nt = no result shown; + = active, no number.
SMILES,DAGLB inh,NRP1-CendR mod,MT1-MMP act inh,MIN6 prolif,SENP1 FRET inh,Myeloid diff MLP
CCc1nnc(SCC(=O)Nc2ccc(NC(C)=O)cc2)n1-n1cccc1,2,9,3,-1,2,i
O=C1C=C(Nc2ccc(O)cc2)C(=O)c2ccccc21,17,-3,13,-6,0,+
O=c1c2ccccc2oc2cc(OCc3cccc(F)c3)cc(O)c12,2,2,0,-1,0,i
CN(C)C(=O)c1ccc(N=Nc2c(O)c3ccccc3[nH]c2=O)cc1,1,-2,-13,nt,1,i
Cc1ccc(S(=O)(=O)N2CCN(C(=O)COC(=O)c3ccc(O)cc3)CC2)c(C)c1,3,20,-1,2,-1,i
CCOc1ccc(C2CC(c3ccc(CC)cc3)n3nc(N)nc3N2)cc1 (stereo unspecified),2,44*,14,3,-2,i
CCOC(=O)c1c(C)[nH]c(C)c1S(=O)(=O)NC(CC)CN1CCOCC1 (stereo unspecified),0,14,0,3,-2,i
CC1(C)N=C(N)N=C(N)N1c1cc(Cl)ccc1Cl,0,-1,-4,nt,1,i
CCOc1ccccc1C(=O)Nc1nn[nH]n1,-1,-4,0,2,1,i
O=C(Nc1ccc(N2CCCCC2)c(Cl)c1)c1cccnc1,1,-19,-9,-1,7,+
Cc1cc(C(=O)CSc2nc(N)cc(=O)[nH]2)c(C)n1CC1CCCO1 (stereo unspecified),1,21*,0,-1,-5,i
Nc1cc(=O)n(Cc2ccccc2)c(=O)n1-c1ccc(Cl)cc1,1,36*,0,1,-1,i
O=C(c1ccc(Cl)c(Cl)c1)N1CCC(=O)N(C(COCc2cccc(Cl)c2)Cc2ccccc2)CC1 (stereo unspecified),-11,6,-7,-8,0,+
COc1ccc(CCC(=O)NC(C)C)cc1,-1,6,1,-1,2,+
COc1ccc(C(=O)N2c3ccccc3C(=O)OC2c2ccc3c(c2)OCO3)cc1 (stereo unspecified),-1,21*,1,-2,2,i
COc1ccc(C(=O)Nc2ccc(Cl)cc2C(=O)N2CCCC(C)C2)cc1 (stereo unspecified),-7,24*,-1,-1,1,i
COCCNC(=S)N1CCN(C(c2ccccc2)c2ccccc2)CC1,-3,10,-2,0,1,i
CN(Cc1ccccc1)C(=O)c1nc[nH]c1C(=O)N1CCN(C(=O)OC(C)(C)C)CC1,1,37*,2,-2,0,i
Cc1cnc(NC(=O)c2cc(-c3ccccc3)nn2-c2ccccc2)s1,0,2,1,nt,2,i
COc1ccc2oc(=Nc3cc(F)ccc3F)c(C(N)=O)cc2c1,-6,4,-19,-5,-1,+
CCOC(=O)N1CCC(NC(=O)CS(=O)(=O)Cc2nc(-c3ccccc3C)oc2C)CC1,1,-5,0,-2,-2,+
CCCCC1=CC2=C(c3ccco3)C(=O)C(C)(OC(=O)c3ccc(OC)cc3)C(=O)C2=CN1Cc1ccccc1 (stereo unspecified),6,-39,-18,-7,-19,i
Oc1ccc(-c2n[nH]c(=S)n2Cc2ccco2)cc1,0,7,nt,-2,1,i
Cc1ccc(S(=O)(=O)N(C)C)cc1NC(=S)N1CCN(Cc2ccc3c(c2)OCO3)CC1,-1,11,-2,-2,9,+
C=C(C)C(=O)Oc1ccc(N=Nc2ccc(C)cc2)ccc1=O,nt,16,22,nt,34*,i
SMILES,DAGLB inh,NRP1-CendR mod,MT1-MMP act inh,MIN6 prolif,SENP1 FRET inh,Myeloid diff MLP
O=C(Cn1c(NCCCCl)nc2ccccc21)c1ccccc1,-1,31*,0,-2,2,i
COc1cc(OC)c(C(=O)c2ccccc2[N+](=O)[O-])c(OC)c1,-5,2,1,nt,3,i
O=C(c1ccco1)N1CCN(/C(=N/S(=O)(=O)c2cccs2)c2ccccc2Cl)CC1,-2,27*,4,-4,0,?
COc1cccc(C2C(C(=O)Nc3ccccc3)=C(C)N=c3s/c(=C/c4ccc(OCC(=O)O)cc4)c(=O)n32)c1 (stereo unspecified),1,-17,-1,1,-26,i
COc1ccc(CCC(=O)NCCc2ccc(Cl)cc2)cc1,-2,6,-3,0,0,i
O=C(Nc1ccccc1C(=O)NCc1ccco1)NC1CCCCC1,-1,20*,-2,-1,1,i
COc1cc(SC#N)ccc1N=Cc1c(C)[nH]n(-c2cccc3ccccc23)c1=O,nt,nt,nt,-5,nt,nt
N#Cc1ccc(-c2ccco2)nc1SCC(=O)c1ccc(Cl)cc1,-7,-52,-113,-2,-20,+
C[C@H](CO)N1C[C@H](C)[C@@H](CN(C)C(=O)CCC(F)(F)F)OCc2cnnn2CCCC1=O,-3,-11,1,nt,-2,i
COC(=O)[C@]12CCCCC=C1N(Cc1ccco1)C(=O)[C@H](CC(=O)NCCc1ccccc1OC)C2,nt,-3,-1,nt,-3,i
COc1ccc(OC)c2cc3ccccc3cc12,-2,38,-29,nt,80,+
CC(OC(=O)/C=C/c1cccs1)C(=O)Nc1ccc(S(N)(=O)=O)cc1 (stereo unspecified),0,4,1,0,6,i
CCN(CC)C(=O)c1sc2nc(-c3cccs3)cc(-c3cccs3)c2c1N,-3,-34,-16,-7,29,+
CCOC(=O)C1=CN(CC)CCC1=O,-1,-17,6,nt,1,i
NC(=O)CSc1ccc(F)cc1,-1,-5,3,1,6,i
O=C1c2ccccc2C(=O)c2c1ccc(O)c2O,29,83*,1,nt,-2,i
COc1ccc(-c2csc(NCc3ccco3)n2)cc1C,-8,23*,12,-6,-1,i
Cc1oc(-c2ccccc2Cl)nc1CSc1nc2c(c(=O)[nH]1)CCC2,0,-11,0,-1,-1,i
Cc1ccc(NC(=O)COC(=O)CCc2c(C)nc3ncnn3c2C)cc1C,-1,24*,-3,-5,0,i
